From PMC11328607 (Journal of Enzyme Inhibition and Medicinal Chemistry, 2024)
Values joined by “and” are separate entries in the source; they are usually repeats but may differ in a detail not shown here. Identical values can stand only once. Like-named read-outs stand apart in the source and are kept apart here.

Columns and labels:
[1] = system: normal human lung fibroblasts (Wi-38); assay: MTT cytotoxicity assay on normal lung fibroblasts; format: cell-based; conditions: for IC50: read-out: Wi-38 IC50
human NSCLC A549 cells = assay: MTT cytotoxicity assay on NSCLC cells; format: cell-based; conditions: for IC50: Mean ± SD, n = 3; for SI (ratio of IC50 for healthy and cancer cells): Wi-38 IC50 / A549 IC50; for fold more potent than cisplatin: A549 IC50 relative to cisplatin
Summary of the method: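 Human A549 and Wi-38 fibroblasts (ATCC) grown in DMEM with 10% FBS at 37 °C, 5% CO2. Wi-38 seeded at 5 x10^3 cells/well and given 24 h to attach; A549 run by the same MTT method. […] MTT 5 mg/ml added for 3 h at 37 °C, formazan dissolved in DMSO, A570 read. IC50 derived; SI = Wi-38 IC50/A549 IC50. Mean ± SD, n = 3.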

[2] = molecular target: CaV3.2 (T-type) calcium channels (Homo sapiens, UniProt O95180); assay: Whole cell patch-clamp T-type calcium channel block; format: cell-based; conditions: HEK-tsA201, read-out: Block of CaV3.2 (T-type) currents, percentage of inhibition, 10 μM; HEK tsA-201 cells; n = 3
Sequence of CaV3.2 (T-type) calcium channels (O95180 whole entry): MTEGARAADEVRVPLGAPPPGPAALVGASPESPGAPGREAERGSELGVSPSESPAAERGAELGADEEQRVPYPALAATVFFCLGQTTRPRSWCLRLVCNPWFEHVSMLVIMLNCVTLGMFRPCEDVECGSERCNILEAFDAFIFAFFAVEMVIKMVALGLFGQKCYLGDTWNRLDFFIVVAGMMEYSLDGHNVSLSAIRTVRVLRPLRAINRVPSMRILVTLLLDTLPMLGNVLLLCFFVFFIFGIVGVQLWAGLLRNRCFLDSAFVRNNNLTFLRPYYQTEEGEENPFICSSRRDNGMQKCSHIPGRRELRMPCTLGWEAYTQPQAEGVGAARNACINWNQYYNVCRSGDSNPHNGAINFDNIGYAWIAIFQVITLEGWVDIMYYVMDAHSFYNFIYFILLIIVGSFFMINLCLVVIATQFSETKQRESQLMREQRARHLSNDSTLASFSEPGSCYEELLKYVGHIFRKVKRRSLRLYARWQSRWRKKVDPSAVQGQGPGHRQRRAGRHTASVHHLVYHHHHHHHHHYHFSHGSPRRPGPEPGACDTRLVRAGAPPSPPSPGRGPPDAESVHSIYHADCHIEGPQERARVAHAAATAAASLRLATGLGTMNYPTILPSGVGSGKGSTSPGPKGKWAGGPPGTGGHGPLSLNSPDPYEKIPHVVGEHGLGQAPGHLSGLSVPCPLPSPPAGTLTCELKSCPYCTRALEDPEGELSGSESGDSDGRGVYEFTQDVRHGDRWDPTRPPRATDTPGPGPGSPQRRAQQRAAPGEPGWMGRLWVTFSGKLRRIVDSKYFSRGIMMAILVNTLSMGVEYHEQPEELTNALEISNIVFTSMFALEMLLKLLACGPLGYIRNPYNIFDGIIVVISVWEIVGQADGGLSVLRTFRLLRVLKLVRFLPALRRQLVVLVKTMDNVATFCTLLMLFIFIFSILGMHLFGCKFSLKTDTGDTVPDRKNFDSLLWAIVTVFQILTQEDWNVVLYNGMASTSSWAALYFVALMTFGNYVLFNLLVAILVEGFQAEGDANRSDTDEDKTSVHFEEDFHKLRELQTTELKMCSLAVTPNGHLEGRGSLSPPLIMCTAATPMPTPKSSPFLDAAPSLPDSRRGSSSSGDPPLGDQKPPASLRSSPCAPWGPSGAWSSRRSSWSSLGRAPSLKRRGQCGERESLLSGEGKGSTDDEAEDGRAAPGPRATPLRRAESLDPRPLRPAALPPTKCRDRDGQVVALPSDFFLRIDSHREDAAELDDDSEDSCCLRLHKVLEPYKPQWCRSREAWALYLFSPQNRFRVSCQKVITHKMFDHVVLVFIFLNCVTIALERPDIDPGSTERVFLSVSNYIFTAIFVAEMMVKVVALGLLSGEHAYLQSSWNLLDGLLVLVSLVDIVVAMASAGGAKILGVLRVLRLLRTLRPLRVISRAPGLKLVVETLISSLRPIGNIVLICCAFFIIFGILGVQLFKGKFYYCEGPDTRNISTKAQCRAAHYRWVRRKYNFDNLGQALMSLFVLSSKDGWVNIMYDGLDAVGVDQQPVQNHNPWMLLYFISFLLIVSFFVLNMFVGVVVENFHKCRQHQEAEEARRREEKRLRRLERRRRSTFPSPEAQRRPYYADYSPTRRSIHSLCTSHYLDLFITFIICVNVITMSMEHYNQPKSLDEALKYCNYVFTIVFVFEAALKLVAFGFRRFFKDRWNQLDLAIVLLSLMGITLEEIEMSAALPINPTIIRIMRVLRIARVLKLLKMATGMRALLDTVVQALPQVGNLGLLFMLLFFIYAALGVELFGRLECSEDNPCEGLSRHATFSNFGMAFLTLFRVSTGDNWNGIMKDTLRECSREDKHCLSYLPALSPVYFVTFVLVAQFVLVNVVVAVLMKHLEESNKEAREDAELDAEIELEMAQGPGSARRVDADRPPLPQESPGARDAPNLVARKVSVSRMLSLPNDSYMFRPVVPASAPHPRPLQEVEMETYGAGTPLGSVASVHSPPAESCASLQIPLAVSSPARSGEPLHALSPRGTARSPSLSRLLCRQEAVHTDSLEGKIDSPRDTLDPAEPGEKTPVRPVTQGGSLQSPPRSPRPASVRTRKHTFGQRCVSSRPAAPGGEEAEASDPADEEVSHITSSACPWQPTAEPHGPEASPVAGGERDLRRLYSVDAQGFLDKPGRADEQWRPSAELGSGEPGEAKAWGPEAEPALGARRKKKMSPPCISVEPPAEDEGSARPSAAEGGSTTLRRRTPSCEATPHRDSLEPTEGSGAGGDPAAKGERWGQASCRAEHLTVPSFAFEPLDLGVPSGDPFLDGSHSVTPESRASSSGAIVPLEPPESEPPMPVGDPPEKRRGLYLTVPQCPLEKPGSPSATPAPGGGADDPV
Summary of the method: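 Human embryonic kidney tsA-201 (293T) cells transiently transfected to express CaV3.2 T-type channels, then recorded by whole-cell patch clamp. Each test compound applied at 10 µM and block of T-type calcium current measured.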

MMP-9 = MMP-9 (Homo sapiens, UniProt P14780); assay: In vitro MMP-9 inhibition assay; format: biochemical
Sequence of MMP-9 (P14780 94-707): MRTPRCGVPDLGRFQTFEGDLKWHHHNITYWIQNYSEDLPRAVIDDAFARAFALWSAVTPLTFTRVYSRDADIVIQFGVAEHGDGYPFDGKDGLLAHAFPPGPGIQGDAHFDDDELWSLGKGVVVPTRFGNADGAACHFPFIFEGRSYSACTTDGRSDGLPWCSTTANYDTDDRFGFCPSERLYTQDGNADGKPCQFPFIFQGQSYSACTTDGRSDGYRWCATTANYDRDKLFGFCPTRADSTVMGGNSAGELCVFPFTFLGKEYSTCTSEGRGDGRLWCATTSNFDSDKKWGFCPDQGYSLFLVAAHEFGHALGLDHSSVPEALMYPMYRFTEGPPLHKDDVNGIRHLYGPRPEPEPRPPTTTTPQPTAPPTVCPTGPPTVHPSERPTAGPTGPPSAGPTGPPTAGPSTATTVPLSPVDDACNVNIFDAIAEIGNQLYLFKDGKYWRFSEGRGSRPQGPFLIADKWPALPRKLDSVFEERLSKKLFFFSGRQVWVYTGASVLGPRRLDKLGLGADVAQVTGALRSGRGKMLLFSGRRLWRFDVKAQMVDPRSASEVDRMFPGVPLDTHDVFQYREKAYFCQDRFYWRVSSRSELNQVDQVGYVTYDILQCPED
Summary of the method: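 Commercial MMP-9 inhibitor assay kit, run per the manufacturer's instructions. Test compounds were assayed at 0.5 µM alongside the broad-spectrum hydroxamate MMP inhibitor NNGH as reference. For selectivity, MMP-2 inhibition was measured with a colorimetric MMP-2 inhibitor screening kit at the same 0.5 µM, also per the manufacturer's instructions.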

[3] = DPPH radical scavenging assay; conditions: n = 3; for DPPH radical scavenging %: 12 h, dark
Summary of the method: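 Test compound dissolved in 1:1 water:DMSO (v/v), then mixed with an equal volume of 0.6 mM DPPH in absolute ethanol, giving final 500, 250, 125, 100, 62.5 and 31.25 µg/mL. Kept 12 h at room temperature in complete darkness. Absorbance read at 517 nm. Inhibition % taken from control (A0) versus compound (A1) absorbance, IC50 then calculated. Mean ± SD, n = 3.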

A549 cells = assay: Combination studies with cisplatin; format: cell-based, human
[4] = Homo sapiens, A549, 72 h, read-out: A549 IC50, MTT, 72 h

SMILES	IC50 ([1]; Homo sapiens, WI-38, 72 h)	Wi-38 EC100 (effective safe concentration at 100% cell viability) ([1]; MTT, 72 h, Mean ± SD, n = 3)	IC50 (human NSCLC A549 cells; [4])	inhibition at 10 µM [2]	other results
Cc1ccc(C2=NNC(c3cn(CC(=O)Nc4nc(-c5ccccc5)cs4)nn3)C2)cc1 (stereo not shown) [Compound 7c, 2-{4-[3-(p-tolyl)-4,5-dihydro-1H-pyrazol-5-yl]-1H-1,2,3-triazol-1-yl}-N-(4-phenylthiazol-2-yl)acetamide]	230 ± 5 nM	51 ± 7 nM	200 ± 6 nM		SI (ratio of IC50 for healthy and cancer cells) (human NSCLC A549 cells): 1.15
O=C(Cn1cc(CO)nn1)Nc1nc(-c2ccccc2)cs1 [Compound 4, 2-[4-(Hydroxymethyl)-1H-1,2,3-triazol-1-yl]-N-(4-phenylthiazol-2-yl)acetamide]	249 ± 2 nM	58 ± 4 nM	268 ± 2 nM	~60%	
[N-]=[N+]=NCC(=O)Nc1nc(-c2ccccc2)cs1 [Compound 3, 2-Azido-N-(4-phenylthiazol-2-yl)acetamide]	1728 ± 3 nM	429 nM and 429 ± 32 nM	74.4 nM		fold more potent than cisplatin (human NSCLC A549 cells): ~8 fold; IC50 (human NSCLC A549 cells; read-out: A549 IC50, MTT, 72 h): 74 ± 4 nM
N.N.[Cl][Pt][Cl] [Cisplatin, reference compound]					IC50 ([1]; MTT, 72 h, Mean ± SD, n = 3): 1330 ± 82 nM; IC50 (human NSCLC A549 cells; read-out: A549 IC50, MTT, 72 h): 586 ± 30 nM
O=C(Cn1cc(C2CC(c3ccc(F)cc3)=NN2)nn1)Nc1nc(-c2ccccc2)cs1 (stereo not shown) [Compound 7d, 2-{4-[3–(4-Fluorophenyl)-4,5-dihydro-1H-pyrazol-5-yl]-1H-1,2,3-triazol-1-yl}-N-(4-phenylthiazol-2-yl)acetamide]	1300 ± 31 nM	108 ± 15 nM	425 ± 17 nM		SI (ratio of IC50 for healthy and cancer cells) (human NSCLC A549 cells): 3.05
COc1ccc(S(=O)(=O)N(CC(=O)NO)CC(C)C)cc1 [NNGH, reference compound]					MMP-9 % Inhibition (0.5 μM) (MMP-9; 0.5 μM, Mean ± SD, n = 2): 56.8 ± 0.8%; IC50 (MMP-9; read-out: MMP-9 IC50, Mean ± SD, n = 2): 350 ± 10 nM
CC(=O)C=Cc1cn(CC(=O)Nc2nc(-c3ccccc3)cs2)nn1 [Compound 6a, 2-[4–(3-Oxobut-1-en-1-yl)-1H-1,2,3-triazol-1-yl]-N-(4-phenylthiazol-2-yl)acetamide]	1920 ± 212 nM	460 nM and 460 ± 110 nM	82 ± 5 nM		
O=C(Cn1cc(C=CC(=O)c2ccc(F)cc2)nn1)Nc1nc(-c2ccccc2)cs1 [Compound 6d, 2-{4-[3–(4-Fluorophenyl)-3-oxoprop-1-en-1-yl]-1H-1,2,3-triazol-1-yl}-N-(4-phenylthiazol-2-yl)acetamide]	255 ± 3 nM	138 ± 9 nM	21 ± 1 nM	~60%	DPPH radical scavenging % ([3]; 250 µg/mL): 70.9 ± 6.6%; DPPH radical scavenging % ([3]; 500 µg/mL): 85.4 ± 7.9%; DPPH radical scavenging IC50 ([3]; Mean ± SD): 146.9 ± 22.54 µg/mL; lowering of combination IC50 compared to cisplatin as single agent (A549 cells; 6d combined with cisplatin): > 72.3% and > 72.32%; dose reduction index (DRI) for cisplatin (A549 cells; 6d with cisplatin at IC50 doses): 6.89 folds; combination index (CI) (A549 cells; 6d with cisplatin, CI < 1 synergistic): 0.69 ± 0.05 and 0.69; fold more potent than cisplatin (human NSCLC A549 cells): 27 fold; IC50 (MMP-9): 90 ± 10 nM; selectivity to MMP-9 over MMP-2 (SI) (MMP-9; MMP-9 over MMP-2, 0.5 μM): 2.4; inhibition at 0.5 µM (MMP-9; read-out: MMP-9 % Inhibition (0.5 μM)): 96.2 ± 0.6%; fold more active than NNGH (MMP-9 IC50) (MMP-9; relative to NNGH): ~4 fold
O=Cc1cn(CC(=O)Nc2nc(-c3ccccc3)cs2)nn1 [Compound 5, 2–(4-Formyl-1H-1,2,3-triazol-1-yl)-N-(4-phenylthiazol-2-yl)acetamide]	243 ± 14 nM	78 ± 4 nM	112 nM	20%	
O=C(C=Cc1cn(CC(=O)Nc2nc(-c3ccccc3)cs2)nn1)C=Cc1cn(CC(=O)Nc2nc(-c3ccccc3)cs2)nn1 [Compound 8, 2,2’-[(3-Oxopenta-1,4-diene-1,5-diyl)bis(1H-1,2,3-triazole-4,1-diyl)]bis(N-(4-phenylthiazol-2-yl)acetamide)]	108 ± 3 nM	38 ± 2 nM	116 ± 1 nM		
